Results of several laboratories.
Read-out: cell growth or viability

| SMILES | cell line | assay | setting | IC50 |
| --- | --- | --- | --- | --- |
| O=C1CSC(=Nc2cc(C(F)(F)F)ccc2-c2nnc(N3C(=O)CSC3=Nc3ccc([N+](=O)[O-])cc3)s2)N1c1ccc([N+](=O)[O-])cc1 | WI-38 | MTT |  | 77.3 µM |
| COc1cc(C2C3=C(COC3=O)N(CCO)c3cc4c(cc32)CCC4)cc(OC)c1OC (centres unmarked) | E0771 | ATP luminescence | 48 h | 0.039 µM |
| O=C1CS/C(=N\c2cc(C(F)(F)F)ccc2-c2nnc(N3C(=O)CS/C3=N\c3ccc(-c4ccccc4)cc3)s2)N1c1ccc(-c2ccccc2)cc1 | WI-38 | MTT |  | 94.7 µM |
| OCc1ccc(-c2nn(Cc3cccnc3)c3cccnc23)o1 | HuCCT-1 | ATP luminescence |  | > 46 µM |
| O=C1CS/C(=N\c2cc(C(F)(F)F)ccc2-c2nnc(N3C(=O)CS/C3=N\c3ccc(Cl)cc3)s2)N1c1ccc(Cl)cc1 | WI-38 | MTT |  | 49.2 µM |
| O=c1[nH]cc(F)c(=O)[nH]1 | HaCaT | SRB |  | 0.05 µg/mL |
| CNC(=O)c1ccccc1Nc1cc(Nc2ccc(N3CCOCC3)cc2OC)ncc1C(F)(F)F | ASPC1 | MTT | 48 h | 3.19 µM |
| Cc1ccc(NC(=O)Nc2ccc(-c3ccc4ncn(Cc5ccccc5)c(=O)c4c3)cn2)cc1 | HCC827 | CCK-8 | 72 h | > 10 µM |
| O=C1CS/C(=N\c2cc(C(F)(F)F)ccc2-c2nnc(N3C(=O)CS/C3=N\c3ccc(F)c(O)c3)s2)N1c1ccc(F)c(O)c1 | WI-38 | MTT |  | 20.3 µM |
| CCCCn1cnc2ccc(-c3ccc(NC(=O)NCC)nc3)cc2c1=O | HCC827 | CCK-8 | 72 h | > 10 µM |
| CC(C)[C@@H]1NC(=O)[C@H](Cc2c[nH]cn2)NC1=O | ASPC1 | SRB |  | > 15 µM |
| COc1cccc2c1C(=O)c1c(O)c3c(c(O)c1C2=O)C[C@@](O)(C(=O)CO)C[C@@H]3O[C@H]1C[C@H](N)[C@H](O)[C@H](C)O1 | HuCCT-1 |  | 96 h | 0.0249 µM |
| CCCCC(=O)Nc1ccc(-c2ccc3ncn(CCC)c(=O)c3c2)cn1 | HCC827 | CCK-8 | 72 h | 0.037 µM |
| Cc1nc(Nc2ncc(C(=O)Nc3c(C)cccc3Cl)s2)cc(N2CC[C@H](O)C2)n1 | OCI-LY19 | ATP luminescence | 72 h | > 10 µM |
| COc1ccccc1Cn1nc(-c2ccc(CO)o2)c2ccccc21 | HuCCT-1 | ATP luminescence |  | > 46 µM |
| O=C1CSC(=Nc2cc([N+](=O)[O-])ccc2[N+](=O)[O-])N1c1nnc(-c2ccc(C(F)(F)F)cc2N=C2SCC(=O)N2c2cc([N+](=O)[O-])ccc2[N+](=O)[O-])s1 | WI-38 | MTT |  | 89.2 µM |
| CCCn1cnc2ccc(-c3ccc(NC(=O)CNC(C)C)nc3)cc2c1=O | HCC827 | CCK-8 | 72 h | > 10 µM |
| COc1cccc(Cn2nc(-c3ccc(CO)o3)c3ccccc32)c1 | HuCCT-1 | ATP luminescence |  | > 46 µM |

| SMILES | cell line | assay | setting | IC50 |
| --- | --- | --- | --- | --- |
| CC(C)C(=O)Nc1ccc([N+](=O)[O-])c(C(F)(F)F)c1 | HaCaT | MTS | 48 h | > 100 µM |
| OCc1ccc(-c2nn(Cc3cccnc3)c3ccccc23)o1 | HuCCT-1 | ATP luminescence |  | > 46 µM |
| O=C(Nc1ccc(-c2ccc3ncn(Cc4ccc5c(c4)OCO5)c(=O)c3c2)cn1)c1ccccc1 | HCC827 | CCK-8 | 72 h | 8.81 µM |
| Cc1ccc(S(=O)(=O)[O-])cc1.Nc1c([I+]c2ccccc2)c(=O)oc2ccccc12 | HaCaT | MTT | 48 h | 35 µg/mL |
| CC(C)=CCc1ncc(/C=C2\NC(=O)[C@H](C(C)C)NC2=O)[nH]1 | ASPC1 | SRB |  | > 15 µM |
| COc1ccc(N=Nc2c(N)nn3c(-c4ccc(C)cc4)cc(-c4ccc(OCc5ccccc5)cc4)nc23)cc1 | WI-38 | MTT | 48 h | 47 µM |
| COc1cccc2c1C(=O)c1c(O)c3c(c(O)c1C2=O)C[C@@](O)(C(=O)CO)C[C@@H]3O[C@H]1C[C@H](N)[C@H](O)[C@H](C)O1 | WI-38 | MTT |  | 52.6 µM |
| CC(C)[C@@H]1NC(=O)/C(=C/c2cnc[nH]2)NC1=O | ASPC1 | SRB |  | > 15 µM |
| CCCCC(=O)Nc1ccc(-c2ccc3ncn(CCC)c(=O)c3c2)c(C)n1 | HCC827 | CCK-8 | 72 h | 1.68 µM |
| CC1(P2(=O)CCCCC2)C=CCC=C1 | HaCaT | MTT | 72 h | > 100 µM |
| CCCCn1cnc2ccc(-c3ccc(NC(=O)Nc4ccc(CC)cc4)nc3)cc2c1=O | HCC827 | CCK-8 | 72 h | > 10 µM |
| NCc1ccc(-c2nn(Cc3ccccn3)c3cccnc23)o1 | HuCCT-1 | ATP luminescence |  | > 46 µM |
| CCCCn1cnc2ccc(-c3ccc(NC(=O)Nc4ccc(C)cc4)nc3)cc2c1=O | HCC827 | CCK-8 | 72 h | 9.15 µM |
| COc1cnccc1Cn1nc(-c2ccc(CO)o2)c2ccccc21 | HuCCT-1 | ATP luminescence |  | > 46 µM |
| COc1cccc2c1C(=O)c1c(O)c3c(c(O)c1C2=O)C[C@@](O)(C(=O)CO)C[C@@H]3O[C@H]1C[C@H](N)[C@H](O)[C@H](C)O1 | HaCaT | MTT | 72 h | 0.3 µM |
| OCc1ccc(-c2nn(Cc3ccncc3)c3ccccc23)o1 | HuCCT-1 | ATP luminescence |  | > 46 µM |
| O=C1CS/C(=N\c2ccc(F)cc2O)N1c1nnc(-c2ccc(C(F)(F)F)cc2/N=C2\SCC(=O)N2c2ccc(F)cc2O)s1 | WI-38 | MTT |  | 20.5 µM |
